Calls of active or inactive are those of the source.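 Rule for the calls: active = mean IC50 at or below 20 µM; inactive = the rest.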
What follows are molecules tested on 697 B-cell NF-kB luciferase, PMA/ionomycin, 16 h (assay: stimulated NF-kB reporter signal decrease, 697 cells – cell-based, luminescence, B-cell NF-kB inhibitor project, SAR follow-up (AID 504485)).
How it was run: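 Technique: luciferase luminescence with SteadyGlo reagent. Test system: human 697 B-cell line with NF-kB-driven luciferase reporter. Input: 15000 cells per well. Doses: dose series. Control set: DMSO and no-agonist wells. Timing: 1 h pretreatment, 16 h stimulation, 37 °C. Also added: PMA plus ionomycin stimulation of NF-kB.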

Row | IC50 | SMILES
1 | > 79000 nM (inactive) | Cc1oc(-c2ccccc2)nc1CSCC(=O)NCc1ccco1
2 | 1320 nM | CCOc1ccc(-c2nc(CSCC(=O)NCC3CC3)c(C)o2)cc1
3 | 210 nM | CCCCc1ccc(-c2noc(CCC(=O)NC3CC3)n2)cc1
4 | > 79000 nM (inactive) | CCc1ccc(-c2noc(CCC(=O)NC)n2)cc1
5 | > 79000 nM (inactive) | CCNC(=O)CCc1nc(-c2cccc(C)c2)no1
6 | 480 nM | CCc1ccc(-c2nc(CSCC(=O)NC3CC3)c(C)o2)cc1
7 | > 79000 nM (inactive) | CCNC(=O)CCc1nc(-c2cccc(F)c2)no1
8 | 49400 nM (inactive) | CCc1ccc(-c2nc(CSCC(=O)NCc3ccco3)c(C)o2)cc1
9 | 210 nM | CNC(=O)CCc1nc(-c2ccc(C(C)C)cc2)no1
10 | 260 nM | CCCCOc1ccc(-c2nc(CSCC(=O)NCc3ccco3)c(C)o2)cc1
11 | > 79000 nM (inactive) | O=C(CCc1nc(-c2ccccc2)no1)NC1CC1
12 | > 79000 nM (inactive) | CCOc1ccccc1-c1nc(CSCC(=O)NC2CC2)c(C)o1
13 | > 79000 nM (inactive) | CCNC(=O)CCc1nc(-c2ccccc2)no1
14 | 260 nM | CC(C)c1ccc(-c2noc(CCC(=O)NC3CC3)n2)cc1
15 | > 79000 nM (inactive) | CCNC(=O)CCc1nc(-c2ccc(CC)cc2)no1
16 | > 79000 nM (inactive) | CCOc1ccc(-c2nc(CSCC(=O)N(C)C)c(C)o2)cc1
17 | < 150 nM | CCOc1ccc(-c2nc(CSCC(=O)O)c(C)o2)cc1
18 | > 79000 nM (inactive) | CCNC(=O)CCc1nc(-c2ccc(OCC)cc2)no1
19 | 330 nM | CCOc1ccc(-c2nc(CSCC(=O)NC)c(C)o2)cc1
20 | 29500 nM (inactive) | COc1ccc(-c2nc(CSCC(=O)NCc3ccco3)c(C)o2)cc1
21 | 7960 nM | CCC(C)NC(=O)CCc1nc(-c2ccc(C(C)C)cc2)no1 (stereo not drawn)
22 | 240 nM | Cc1oc(-c2ccc(OC(F)(F)F)cc2)nc1CSCC(=O)O
23 | < 150 nM | C#CCNC(=O)CSCc1nc(-c2ccc(OCC)cc2)oc1C
24 | 410 nM | CC(C)(C)c1ccc(-c2noc(CCC(=O)NC3CCC3)n2)cc1
25 | 36800 nM (inactive) | CCOC(=O)CC(NC(=O)c1ccc(Br)cc1)c1ccc(F)c([N+](=O)[O-])c1 (stereo not drawn)
26 | < 160 nM | CC(C)(C)c1ccc(-c2noc(CCC(N)=O)n2)cc1

Row | IC50 | SMILES
27 | 30 nM | CCNC(=O)CCc1nc(-c2ccc(C(C)(C)C)cc2)no1
28 | 670 nM | CCCCc1ccc(-c2noc(CCC(=O)NC(C)CC)n2)cc1 (stereo not drawn)
29 | > 79000 nM (inactive) | CCNC(=O)CCc1nc(-c2cccc(OC)c2)no1
30 | 60 nM | CC(C)(C)c1ccc(-c2noc(CCC(=O)NC3CC3)n2)cc1
31 | > 79000 nM (inactive) | CC(C)(C)NC(=O)CCc1nc(-c2ccccc2)no1
32 | > 79000 nM (inactive) | CCC(C)NC(=O)CCc1nc(-c2ccccc2)no1 (stereo not drawn)
33 | 34000 nM (inactive) | CCOc1ccc(-c2noc(CCC(=O)O)n2)cc1
34 | 240 nM | CCCCOc1ccc(-c2nc(CSCC(=O)NC3CC3)c(C)o2)cc1
35 | 60500 nM (inactive) | CCOc1ccc(-c2nc(CSCC(=O)NC(C)(C)C)c(C)o2)cc1
36 | 58400 nM (inactive) | CCN(CC)C(=O)CCc1nc(-c2ccc(C(C)(C)C)cc2)no1
37 | < 160 nM | COC(=O)CCc1nc(-c2ccc(C(C)(C)C)cc2)no1
38 | > 79000 nM (inactive) | CCNC(=O)CCc1nc(-c2ccccc2Cl)no1
39 | > 79000 nM (inactive) | CCNC(=O)CCc1nc(-c2ccccc2C)no1
40 | < 150 nM | CCCOc1ccc(-c2nc(CSCC(=O)NC3CC3)c(C)o2)cc1
41 | > 79000 nM (inactive) | CCc1ccc(-c2nc(CSCC(=O)NC3CC3)c(-c3ccccc3)o2)cc1
42 | 200 nM | CCCCc1ccc(-c2noc(CCC(=O)NC)n2)cc1
43 | > 79000 nM (inactive) | CCNC(=O)CCc1nc(-c2c(Cl)cccc2Cl)no1
44 | 170 nM | CCCOc1ccc(-c2nc(CSCC(=O)NCc3ccco3)c(C)o2)cc1
45 | > 79000 nM (inactive) | COc1cccc(-c2cc(=O)c3cc(NC(=O)c4ccc(N(C)C)cc4)ccc3[nH]2)c1
46 | > 79000 nM (inactive) | Cc1ccc(-c2nc(CSCC(=O)NCc3ccco3)c(C)o2)cc1
47 | 41500 nM (inactive) | CN(C)C(=O)CCc1nc(-c2ccc(C(C)(C)C)cc2)no1
48 | 180 nM | CCCCOc1ccc(-c2nc(CSCC(=O)O)c(C)o2)cc1
49 | > 79000 nM (inactive) | CCOc1cccc(-c2nc(CSCC(=O)NC3CC3)c(C)o2)c1
50 | 26900 nM (inactive) | CC(C)c1ccc(-c2noc(CCC(=O)NC(C)(C)C)n2)cc1
51 | 220 nM | CCCCc1ccc(-c2noc(CCC(=O)NCC)n2)cc1
52 | 2230 nM | Cc1oc(-c2ccc(OC(F)(F)F)cc2)nc1CSCC(=O)NC1CC1

Row | IC50 | SMILES
53 | 3230 nM | CCOc1ccc(-c2nc(CSCC(=O)NC3CCC3)c(C)o2)cc1
54 | 29200 nM (inactive) | COc1ccc(-c2nc(CSCC(=O)NC3CC3)c(C)o2)cc1
55 | 2310 nM | CCCCc1ccc(-c2noc(CCC(=O)NC(C)(C)C)n2)cc1
56 | > 79000 nM (inactive) | CCOc1ccc(-c2nc(CSCC(=O)NC3CC3)c(-c3ccccc3)o2)cc1
57 | > 79000 nM (inactive) | CCOc1ccccc1-c1nc(CSCC(=O)O)c(C)o1
58 | 15700 nM | Cc1oc(-c2ccc(C(F)(F)F)cc2)nc1CSCC(=O)NC1CC1
59 | 970 nM | Cc1oc(-c2ccc(C(F)(F)F)cc2)nc1CSCC(=O)O
60 | > 79000 nM (inactive) | CCOc1ccc(-c2nc(CSCC(=O)N3CCOCC3)c(C)o2)cc1
61 | 210 nM | CCOc1ccc(-c2nc(CSCC(=O)NCc3ccco3)c(C)o2)cc1
62 | < 150 nM | CCCOc1ccc(-c2nc(CSCC(=O)O)c(C)o2)cc1
63 | > 79000 nM (inactive) | Cc1oc(-c2ccccc2)nc1CSCC(=O)NC1CC1
64 | < 150 nM | CCOc1ccc(-c2nc(CSCC(N)=O)c(C)o2)cc1
65 | 490 nM | CCC(C)NC(=O)CCc1nc(-c2ccc(C(C)(C)C)cc2)no1 (stereo not drawn)
66 | < 160 nM | CNC(=O)CCc1nc(-c2ccc(C(C)(C)C)cc2)no1
67 | > 79000 nM (inactive) | COc1ccc(C(=O)Nc2ccc3[nH]c(-c4cccc(OC)c4)cc(=O)c3c2)cc1
68 | > 79000 nM (inactive) | CCc1ccc(-c2noc(CCC(=O)NC(C)CC)n2)cc1 (stereo not drawn)
69 | 190 nM | CCOc1ccc(-c2nc(CSCC(=O)NC3CC3)c(C)o2)cc1
70 | > 79000 nM (inactive) | CNC(=O)CCc1nc(-c2ccccc2)no1
71 | > 79000 nM (inactive) | O=C(O)CCc1nc(-c2ccccc2)no1
72 | > 79000 nM (inactive) | CCc1ccc(-c2noc(CCC(=O)NC3CC3)n2)cc1
73 | 320 nM | CCNC(=O)CCc1nc(-c2ccc(C(C)C)cc2)no1
74 | > 79000 nM (inactive) | COc1cccc(-c2cc(=O)c3cc(NC(=O)c4ccccc4)ccc3[nH]2)c1
75 | > 79000 nM (inactive) | CCc1ccc(-c2noc(CCC(=O)NC(C)(C)C)n2)cc1
76 | 16200 nM | Cc1ccc(-c2nc(CSCC(=O)NC3CC3)c(C)o2)cc1
77 | 190 nM | CC(C)(C)c1ccc(-c2noc(CCC(=O)O)n2)cc1
78 | > 79000 nM (inactive) | CC(C)Nc1ccc(C(CC(=O)O)NC(=O)c2ccccc2)cc1[N+](=O)[O-] (stereo not drawn)
